Columns and labels:
Chenopodium album [1] = assay: Post-emergence herbicidal activity against Chenopodium album assessed as growth inhibition at 75 g ai/ha measured 15 days post compound treatment under green house conditions; assay type: functional; conditions: 360 h, read-out: GI
Outline: (§1)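 Compounds formulated as 100 g/L emulsifiable concentrate (DMF solvent, Tween-80 emulsifier), diluted with water, sprayed post-emergence on pot-grown weeds in clay soil (pH 6.5, 1.6% organic matter). Seeds sown 1-3 cm deep, grown at 15-30 °C. Dicots were treated at the 2-leaf stage and monocots at the 1-leaf stage. Untreated and DMF-treated controls were included. Injury was rated visually 15 days after treatment.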

Polygonum humifusum [2] = assay: Post-emergence herbicidal activity against Polygonum humifusum assessed as growth inhibition at 150 g ai/ha measured 15 days post compound treatment under green house conditions; assay type: functional; conditions: 360 h, read-out: GI; outline: as §1
Cerastium arvense [3] = assay: Post-emergence herbicidal activity against Cerastium arvense assessed as growth inhibition at 37.5 g ai/ha measured 15 days post compound treatment under green house conditions; assay type: functional; conditions: 360 h, read-out: GI; outline: as §1
Cerastium arvense [4] = assay: Post-emergence herbicidal activity against Cerastium arvense assessed as growth inhibition at 150 g ai/ha measured 15 days post compound treatment under green house conditions; assay type: functional; conditions: 360 h, read-out: GI; outline: as §1
Amaranthus retroflexus [5] = assay: Post-emergence herbicidal activity against Amaranthus retroflexus assessed as growth inhibition at 37.5 g ai/ha measured 15 days post compound treatment under green house conditions; assay type: functional; conditions: 360 h, read-out: GI; outline: as §1
Rumex acetosa [6] = assay: Post-emergence herbicidal activity against Rumex acetosa assessed as growth inhibition at 75 g ai/ha measured 15 days post compound treatment under green house conditions; assay type: functional; conditions: 360 h, read-out: GI; outline: as §1
Rumex acetosa [7] = assay: Post-emergence herbicidal activity against Rumex acetosa assessed as growth inhibition at 37.5 g ai/ha measured 15 days post compound treatment under green house conditions; assay type: functional; conditions: 360 h, read-out: GI; outline: as §1
Cerastium arvense [8] = assay: Post-emergence herbicidal activity against Cerastium arvense assessed as growth inhibition at 75 g ai/ha measured 15 days post compound treatment under green house conditions; assay type: functional; conditions: 360 h, read-out: GI; outline: as §1
Polygonum humifusum [9] = assay: Post-emergence herbicidal activity against Polygonum humifusum assessed as growth inhibition at 75 g ai/ha measured 15 days post compound treatment under green house conditions; assay type: functional; conditions: 360 h, read-out: GI; outline: as §1
Rumex acetosa [10] = assay: Post-emergence herbicidal activity against Rumex acetosa assessed as growth inhibition at 150 g ai/ha measured 15 days post compound treatment under green house conditions; assay type: functional; conditions: 360 h, read-out: GI; outline: as §1
Amaranthus retroflexus [11] = assay: Post-emergence herbicidal activity against Amaranthus retroflexus assessed as growth inhibition at 150 g ai/ha measured 15 days post compound treatment under green house conditions; assay type: functional; conditions: 360 h, read-out: GI; outline: as §1
Digitaria sanguinalis = assay: Post-emergence herbicidal activity against Digitaria sanguinalis (hairy crabgrass) assessed as growth inhibition at 150 g ai/ha measured 15 days post compound treatment under green house conditions; assay type: functional; conditions: 360 h, read-out: GI; outline: as §1
Chenopodium album [12] = assay: Post-emergence herbicidal activity against Chenopodium album assessed as growth inhibition at 150 g ai/ha measured 15 days post compound treatment under green house conditions; assay type: functional; conditions: 360 h, read-out: GI; outline: as §1
Brassica juncea = assay: Post-emergence herbicidal activity against Brassica juncea assessed as growth inhibition at 150 g ai/ha measured 15 days post compound treatment under green house conditions; assay type: functional; conditions: 360 h, read-out: GI; outline: as §1
Galium aparine [13] = assay: Post-emergence herbicidal activity against Galium aparine assessed as growth inhibition at 37.5 g ai/ha measured 15 days post compound treatment under green house conditions; assay type: functional; conditions: 360 h, read-out: GI; outline: as §1
Polygonum humifusum [14] = assay: Post-emergence herbicidal activity against Polygonum humifusum assessed as growth inhibition at 37.5 g ai/ha measured 15 days post compound treatment under green house conditions; assay type: functional; conditions: 360 h, read-out: GI; outline: as §1
Cyperus iria [15] = assay: Post-emergence herbicidal activity against Cyperus iria assessed as growth inhibition at 37.5 g ai/ha measured 15 days post compound treatment under green house conditions; assay type: functional; conditions: 360 h, read-out: GI; outline: as §1
[16] = target: T1, Acetolactate synthase, chloroplastic (Arabidopsis thaliana, UniProt P17597)
T1 sequence (P17597 whole entry): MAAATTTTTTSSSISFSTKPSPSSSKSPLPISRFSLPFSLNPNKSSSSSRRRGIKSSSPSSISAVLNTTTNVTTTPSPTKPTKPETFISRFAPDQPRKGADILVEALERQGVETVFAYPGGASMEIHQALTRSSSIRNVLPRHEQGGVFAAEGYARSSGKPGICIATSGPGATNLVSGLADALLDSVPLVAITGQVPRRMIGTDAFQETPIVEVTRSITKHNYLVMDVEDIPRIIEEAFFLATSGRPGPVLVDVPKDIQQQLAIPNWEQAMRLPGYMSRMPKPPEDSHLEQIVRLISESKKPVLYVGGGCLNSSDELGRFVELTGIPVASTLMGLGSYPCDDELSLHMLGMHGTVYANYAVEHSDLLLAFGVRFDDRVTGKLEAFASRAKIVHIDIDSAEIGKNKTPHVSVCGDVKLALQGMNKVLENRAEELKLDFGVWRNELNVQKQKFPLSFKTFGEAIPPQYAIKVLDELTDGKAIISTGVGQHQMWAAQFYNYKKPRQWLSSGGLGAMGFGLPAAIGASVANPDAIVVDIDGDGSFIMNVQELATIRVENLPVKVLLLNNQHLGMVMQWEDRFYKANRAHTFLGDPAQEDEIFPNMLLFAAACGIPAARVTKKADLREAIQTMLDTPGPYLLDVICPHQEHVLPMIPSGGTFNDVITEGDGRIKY

Chenopodium album [17] = assay: Post-emergence herbicidal activity against Chenopodium album assessed as growth inhibition at 37.5 g ai/ha measured 15 days post compound treatment under green house conditions; assay type: functional; conditions: 360 h, read-out: GI; outline: as §1
Eclipta prostrata [18] = assay: Post-emergence herbicidal activity against Eclipta prostrata assessed as growth inhibition at 37.5 g ai/ha measured 15 days post compound treatment under green house conditions; assay type: functional; conditions: 360 h, read-out: GI; outline: as §1
Amaranthus retroflexus [19] = assay: Post-emergence herbicidal activity against Amaranthus retroflexus assessed as growth inhibition at 75 g ai/ha measured 15 days post compound treatment under green house conditions; assay type: functional; conditions: 360 h, read-out: GI; outline: as §1
Galium aparine [20] = assay: Post-emergence herbicidal activity against Galium aparine assessed as growth inhibition at 75 g ai/ha measured 15 days post compound treatment under green house conditions; assay type: functional; conditions: 360 h, read-out: GI; outline: as §1
Cyperus iria [21] = assay: Post-emergence herbicidal activity against Cyperus iria assessed as growth inhibition at 75 g ai/ha measured 15 days post compound treatment under green house conditions; assay type: functional; conditions: 360 h, read-out: GI; outline: as §1
Eclipta prostrata [22] = assay: Post-emergence herbicidal activity against Eclipta prostrata assessed as growth inhibition at 150 g ai/ha measured 15 days post compound treatment under green house conditions; assay type: functional; conditions: 360 h, read-out: GI; outline: as §1
Echinochloa crus-galli = assay: Post-emergence herbicidal activity against Echinochloa crus-galli (barnyard grass) assessed as growth inhibition at 150 g ai/ha measured 15 days post compound treatment under green house conditions; assay type: functional; conditions: 360 h, read-out: GI; outline: as §1
Galium aparine [23] = assay: Post-emergence herbicidal activity against Galium aparine assessed as growth inhibition at 150 g ai/ha measured 15 days post compound treatment under green house conditions; assay type: functional; conditions: 360 h, read-out: GI; outline: as §1
Eclipta prostrata [24] = assay: Post-emergence herbicidal activity against Eclipta prostrata assessed as growth inhibition at 75 g ai/ha measured 15 days post compound treatment under green house conditions; assay type: functional; conditions: 360 h, read-out: GI; outline: as §1
Poa annua = assay: Post-emergence herbicidal activity against Poa annua assessed as growth inhibition at 150 g ai/ha measured 15 days post compound treatment under green house conditions; assay type: functional; conditions: 360 h, read-out: GI; outline: as §1
Cyperus iria [25] = assay: Post-emergence herbicidal activity against Cyperus iria assessed as growth inhibition at 150 g ai/ha measured 15 days post compound treatment under green house conditions; assay type: functional; conditions: 360 h, read-out: GI; outline: as §1

Row | SMILES | inhibition of growth at 75 g/ha (Chenopodium album [1]) | inhibition of growth at 150 g/ha (Polygonum humifusum [2]) | inhibition of growth at 37.5 g/ha (Cerastium arvense [3]) | inhibition of growth at 150 g/ha (Cerastium arvense [4]) | inhibition of growth at 37.5 g/ha (Amaranthus retroflexus [5]) | inhibition of growth at 75 g/ha (Rumex acetosa [6]) | inhibition of growth at 37.5 g/ha (Rumex acetosa [7]) | inhibition of growth at 75 g/ha (Cerastium arvense [8]) | inhibition of growth at 75 g/ha (Polygonum humifusum [9]) | inhibition of growth at 150 g/ha (Rumex acetosa [10]) | inhibition of growth at 150 g/ha (Amaranthus retroflexus [11]) | inhibition of growth at 150 g/ha (Digitaria sanguinalis) | inhibition of growth at 150 g/ha (Chenopodium album [12]) | inhibition of growth at 150 g/ha (Brassica juncea) | inhibition of growth at 37.5 g/ha (Galium aparine [13]) | inhibition of growth at 37.5 g/ha (Polygonum humifusum [14]) | inhibition of growth at 37.5 g/ha (Cyperus iria [15]) | Ki [16] | inhibition of growth at 37.5 g/ha (Chenopodium album [17]) | inhibition of growth at 37.5 g/ha (Eclipta prostrata [18]) | other results
1 | Cc1nc(C(F)(F)F)cc2nc(S(=O)(=O)Nc3c(F)cccc3F)nn12 | ≥ 80% | 50% | 50% | 50% | < 50% | 50% | 50% | 50% | < 50% | 50% | < 50% | < 50% | ≥ 90% | ≥ 80% | 50% | < 50% | < 50% | 70.6 µM | ≥ 80% | 50% | inhibition of growth at 75 g/ha (Amaranthus retroflexus [19]): < 50%; inhibition of growth at 75 g/ha (Galium aparine [20]): ≥ 80%; inhibition of growth at 75 g/ha (Cyperus iria [21]): < 50%; inhibition of growth at 150 g/ha (Eclipta prostrata [22]): ≥ 80%; inhibition of growth at 150 g/ha (Echinochloa crus-galli): < 50%; inhibition of growth at 150 g/ha (Galium aparine [23]): ≥ 80%; inhibition of growth at 75 g/ha (Eclipta prostrata [24]): ≥ 80%; inhibition of growth at 150 g/ha (Poa annua): < 50%; inhibition of growth at 150 g/ha (Cyperus iria [25]): < 50%
2 | COC(=O)c1cccc(Cl)c1NS(=O)(=O)c1nc2nc(OC)ccn2n1 | ≥ 90% | 50% | ≥ 80% | ≥ 90% | ≥ 80% | ≥ 80% | ≥ 80% | ≥ 80% | 50% | ≥ 80% | ≥ 80% | < 50% | ≥ 90% | ≥ 90% | ≥ 80% | 50% | 50% | 1.61 µM | ≥ 80% | 50% | inhibition of growth at 75 g/ha (Amaranthus retroflexus [19]): ≥ 80%; inhibition of growth at 75 g/ha (Galium aparine [20]): ≥ 90%; inhibition of growth at 75 g/ha (Cyperus iria [21]): 50%; inhibition of growth at 150 g/ha (Eclipta prostrata [22]): ≥ 90%; inhibition of growth at 150 g/ha (Echinochloa crus-galli): 50%; inhibition of growth at 150 g/ha (Galium aparine [23]): ≥ 90%; inhibition of growth at 75 g/ha (Eclipta prostrata [24]): ≥ 80%; inhibition of growth at 150 g/ha (Poa annua): < 50%; inhibition of growth at 150 g/ha (Cyperus iria [25]): 50%

Source: ChEMBL document CHEMBL3046780, “Syntheses and herbicidal activity of new triazolopyrimidine-2-sulfonamides as acetohydroxyacid synthase inhibitor” (Bioorg Med Chem, 2010)
